Active and inactive are the calls of the source. The calls are words filed in the database; no cut-off is given here.
Legend:
Mus musculus [1] = experiment: Neurotoxicity in Swiss albino mouse at 30 mg/kg, ip after 0.5 hrs by rotarod test; format: toxicity, organism-based; details: in vivo
Method in brief: (§1)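 Rotarod turning at 6 rpm, run after i.p. dosing of PEG 400 suspension (30, 100 or 300 mg/kg; 0.5 or 4 h). Falling off three times within 1 min marks a mouse as neurotoxic. Placebo (PEG) mice serve as control. Scored as number failing/number tested.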

Mus musculus [2] = experiment: Neurotoxicity in Swiss albino mouse at 300 mg/kg, ip after 0.5 hrs by rotarod test; format: toxicity, organism-based; details: in vivo; method in brief: as §1
Mus musculus [3] = experiment: Neurotoxicity in Swiss albino mouse at 300 mg/kg, ip after 4 hrs by rotarod test; format: toxicity, organism-based; details: in vivo; method in brief: as §1
Mus musculus [4] = experiment: Neurotoxicity in Swiss albino mouse at 100 mg/kg, ip after 0.5 hrs by rotarod test; format: toxicity, organism-based; details: in vivo; method in brief: as §1
Mus musculus [5] = experiment: Neurotoxicity in Swiss albino mouse at 100 mg/kg, ip after 4 hrs by rotarod test; format: toxicity, organism-based; details: in vivo; method in brief: as §1
Mus musculus [6] = experiment: Anticonvulsant activity in Swiss albino mouse assessed as protection against maximal electroshock-induced seizures at 300 mg/kg, ip after 4 hrs; format: functional, organism-based
Method in brief: (§2)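 Compound suspended in PEG 400 and given i.p. at 30, 100 or 300 mg/kg, 0.5 or 4 h before testing. Saline (0.9%) applied to the corneas, then 60 Hz alternating current for 0.2 s through corneal electrodes. A mouse counts as protected if hind limb tonic extension stays under 90°. PEG-only placebo mice serve as negative control. Scored as number protected/number tested.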

Mus musculus [7] = experiment: Neurotoxicity in Swiss albino mouse at 30 mg/kg, ip after 4 hrs by rotarod test; format: toxicity, organism-based; details: in vivo; method in brief: as §1
Mus musculus [8] = experiment: Anticonvulsant activity in Swiss albino mouse assessed as protection against maximal electroshock-induced seizures at 30 mg/kg, ip after 4 hrs; format: functional, organism-based; method in brief: as §2
Mus musculus [9] = experiment: Anticonvulsant activity in Swiss albino mouse assessed as protection against maximal electroshock-induced seizures at 100 mg/kg, ip after 4 hrs; format: functional, organism-based; method in brief: as §2
Mus musculus [10] = experiment: Anticonvulsant activity in Swiss albino mouse assessed as protection against maximal electroshock-induced seizures at 30 mg/kg, ip after 0.5 hrs; format: functional, organism-based; method in brief: as §2
Mus musculus [11] = experiment: Anticonvulsant activity in Swiss albino mouse assessed as protection against maximal electroshock-induced seizures at 300 mg/kg, ip after 0.5 hrs; format: functional, organism-based; method in brief: as §2
Mus musculus [12] = experiment: Anticonvulsant activity in Swiss albino mouse assessed as protection against maximal electroshock-induced seizures at 100 mg/kg, ip after 0.5 hrs; format: functional, organism-based; method in brief: as §2
Mus musculus [13] = experiment: Anticonvulsant activity in Swiss albino mouse assessed as protection against subcutaneously injected metrazol induced seizures at 300 mg/kg, ip after 4 hrs; format: functional, organism-based
Method in brief: (§3)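 Test compounds were given i.p. as PEG 400 suspensions at 30, 100 or 300 mg/kg, 0.5 or 4 h ahead. Metrazol 85 mg/kg is injected s.c. in the neck midline, and mice are watched for 30 min. A mouse counts as protected if it has no clonic spasm episode (about 3–5 s) of the limbs, jaws or vibrissae. PEG placebo serves as negative control. Scored as number protected/number tested.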

Mus musculus [14] = experiment: Anticonvulsant activity in Swiss albino mouse assessed as protection against subcutaneously injected metrazol induced seizures at 300 mg/kg, ip after 0.5 hrs; format: functional, organism-based; method in brief: as §3
Mus musculus [15] = experiment: Anticonvulsant activity in Swiss albino mouse assessed as protection against subcutaneously injected metrazol induced seizures at 100 mg/kg, ip after 4 hrs; format: functional, organism-based; method in brief: as §3
Mus musculus [16] = experiment: Anticonvulsant activity in Swiss albino mouse assessed as protection against subcutaneously injected metrazol induced seizures at 30 mg/kg, ip after 4 hrs; format: functional, organism-based; method in brief: as §3

Compound	Activity (Mus musculus [1])	Activity (Mus musculus [2])	Activity (Mus musculus [3])	Activity (Mus musculus [4])	Activity (Mus musculus [5])	Activity (Mus musculus [6])	Activity (Mus musculus [7])	Activity (Mus musculus [8])	Activity (Mus musculus [9])	Activity (Mus musculus [10])	Activity (Mus musculus [11])	Activity (Mus musculus [12])	Activity (Mus musculus [13])	Activity (Mus musculus [14])	Activity (Mus musculus [15])	Activity (Mus musculus [16])
CC(C)C(=O)O/N=C(\Cn1cncn1)c1ccc2ccccc2c1.Cl	Non-Toxic	Non-Toxic	Non-Toxic	Non-Toxic	Non-Toxic	Active	Non-Toxic	–	–	–	–	–	–	–	–	–
O=C1NC(=O)C(c2ccccc2)(c2ccccc2)N1 [PHENYTOIN]	Non-Toxic	Toxic	Toxic	Non-Toxic	Toxic	Active	Non-Toxic	Active	Active	Active	Active	Active	–	–	–	–
CCC(C)C(=O)O/N=C(\Cn1cncn1)c1ccc2ccccc2c1 (configuration not stated)	Non-Toxic	Non-Toxic	Non-Toxic	Non-Toxic	Non-Toxic	–	Non-Toxic	–	–	–	Active	Active	Active	–	–	–
CCC(C)CC(=O)O/N=C(\Cn1cncn1)c1ccc2ccccc2c1.Cl (configuration not stated)	Non-Toxic	Non-Toxic	Non-Toxic	Non-Toxic	Non-Toxic	Active	Non-Toxic	–	–	–	–	Active	Active	–	–	–
NC(=O)N1c2ccccc2C=Cc2ccccc21 [CARBAMAZEPINE]	Non-Toxic	Toxic	Non-Toxic	Non-Toxic	Non-Toxic	Active	Non-Toxic	–	Active	Active	Active	Active	Active	Active	Active	–
CCCCC(=O)O/N=C(\Cn1cncn1)c1ccc2ccccc2c1.Cl	Non-Toxic	Non-Toxic	Non-Toxic	Non-Toxic	Non-Toxic	–	Non-Toxic	–	–	–	Active	–	–	–	–	–
CCC(=O)O/N=C(\Cn1cncn1)c1ccc2ccccc2c1.Cl	Non-Toxic	Non-Toxic	Non-Toxic	Non-Toxic	Non-Toxic	–	Non-Toxic	–	–	–	–	–	–	–	–	–
CCCC(=O)O/N=C(\Cn1cncn1)c1ccc2ccccc2c1	Non-Toxic	Non-Toxic	Non-Toxic	Non-Toxic	Non-Toxic	Active	Non-Toxic	–	–	–	–	–	–	–	–	–
CCCC(CCC)C(=O)O/N=C(\Cn1cncn1)c1ccc2ccccc2c1.Cl	Non-Toxic	Non-Toxic	Non-Toxic	Non-Toxic	Non-Toxic	Active	Non-Toxic	–	–	–	–	–	Active	–	–	–
CC(C)CC(=O)O/N=C(\Cn1cncn1)c1ccc2ccccc2c1.Cl	Non-Toxic	Non-Toxic	Non-Toxic	Non-Toxic	Non-Toxic	–	Non-Toxic	–	Active	–	Active	–	Active	Active	Active	Active
CCCC(C)C(=O)O/N=C(\Cn1cncn1)c1ccc2ccccc2c1.Cl (configuration not stated)	Non-Toxic	Non-Toxic	Non-Toxic	Non-Toxic	Non-Toxic	–	Non-Toxic	–	–	–	Active	–	–	–	–	–
O=C(O/N=C(\Cn1cncn1)c1ccc2ccccc2c1)C1CCCCC1	Non-Toxic	Non-Toxic	Non-Toxic	Non-Toxic	Non-Toxic	–	Non-Toxic	–	–	–	Active	–	–	–	–	–
CC(C)(C)C(=O)O/N=C(\Cn1cncn1)c1ccc2ccccc2c1	Non-Toxic	Non-Toxic	Non-Toxic	Non-Toxic	Non-Toxic	–	Non-Toxic	–	–	–	–	–	–	–	–	–
Cl.O=C(Cc1ccccc1)O/N=C(\Cn1cncn1)c1ccc2ccccc2c1	Non-Toxic	Non-Toxic	Non-Toxic	Non-Toxic	Non-Toxic	–	Non-Toxic	–	–	–	–	–	–	–	–	–
O=C(/C=C/c1ccccc1)O/N=C(\Cn1cncn1)c1ccc2ccccc2c1	Non-Toxic	Non-Toxic	Non-Toxic	Non-Toxic	Non-Toxic	–	Non-Toxic	–	–	–	–	–	–	–	–	–
CC(C)CCC(=O)O/N=C(\Cn1cncn1)c1ccc2ccccc2c1.Cl	Non-Toxic	Non-Toxic	Non-Toxic	Non-Toxic	Non-Toxic	–	Non-Toxic	–	–	–	Active	Active	Active	–	–	–

From ChEMBL document CHEMBL3875155, “New (arylalkyl)azole derivatives showing anticonvulsant effects could have VGSC and/or GABAAR affinity according to molecular modeling studies” (Eur J Med Chem, 2016)
